# A selection: hits, their analogues and other compounds. The true share with any hit is near 2.6%.
# SIAE inh: human SIAE inhibitors, primary screen, biochemical, fluorescence polarization, FP-Rh probe, 1536-well HTS. AID 1053197, 2014. hit rate 0.69% among 370,000. inhibition, % at 9.66 µM. SIAE FP-Rh probe binding. Sialate O-acetylesterase (Homo sapiens), Q9HAT2;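 active = inhibition above a cutoff: mean of compounds within the control limits plus 3 SD of those, cut at about 17% in these data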;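 also: 0% = plate median of compound wells and 100% = probe without SIAE protein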
# PRMT1 inh: PRMT1 methyltransferase inhibitors, primary screen, biochemical, fluorescence polarization | recombinant PRMT1, activity-based probe fluorescence polarization | inhibition, % at 2.79 µM | hit rate 1.3% among 370,000;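 active = inhibition above about 21% made by adding two undisclosed values, limit read from the data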
# HTRA1 inh: HTRA1 serine protease inhibitors, primary screen, biochemical, fluorescence polarization, HTS; inhibition, % at 5.96 µM; Q92743; hit rate 0.5% among 340,000; recombinant HTRA1, FP-rhodamine activity-based probe; in the data active = inhibition above about 36%;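 also: 0% = enzyme with DMSO and 100% = wells lacking enzyme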
# Target sequence (Q92743 whole entry, looked up): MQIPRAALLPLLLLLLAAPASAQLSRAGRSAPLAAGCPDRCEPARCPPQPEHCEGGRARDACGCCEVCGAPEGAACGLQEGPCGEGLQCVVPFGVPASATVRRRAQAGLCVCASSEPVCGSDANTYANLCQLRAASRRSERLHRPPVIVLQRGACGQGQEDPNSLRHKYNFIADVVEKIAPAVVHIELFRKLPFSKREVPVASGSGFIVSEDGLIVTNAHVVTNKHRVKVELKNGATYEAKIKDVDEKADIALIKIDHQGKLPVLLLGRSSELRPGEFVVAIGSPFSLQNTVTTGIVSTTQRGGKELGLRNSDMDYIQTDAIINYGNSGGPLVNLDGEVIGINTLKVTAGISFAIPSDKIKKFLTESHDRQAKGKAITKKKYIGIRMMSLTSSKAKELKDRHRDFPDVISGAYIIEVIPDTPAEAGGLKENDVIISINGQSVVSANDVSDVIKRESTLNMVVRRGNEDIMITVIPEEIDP
# ABHD4 inh: ABHD4 inhibitors, primary screen, biochemical, fluorescence polarization, mouse | (Lyso)-N-acylphosphatidylethanolamine lipase (Mus musculus), Q8VD66 | purified mABHD4, FP-Rh probe fluorescence polarization | inhibition, % at 8.92 µM | hit rate 0.54% among 370,000 | AID 720543, 2013;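 active = inhibition exceeding the mean over every tested compound plus 3 SD, cut at about 30% in these data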;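 also: 0% = plate median of compound wells and 100% = S159A mutant with DMSO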
#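 Doses – 8.92 µM, single dose · Material – wild-type mouse ABHD4 protein · Replication – single well per compound (singlicate) · Measure – percent inhibition of probe binding, normalized to plate controls · Schedule – 45 min compound pre-incubation plus 60 min probe step, 25 °C · Detection – fluorescence polarization with parallel and perpendicular emission, 525/598 nm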
# TCR CD3 inh: inhibitors of human TCR-CD3 interaction, primary screen, biochemical, fluorescence, TAMRA-labeled TCR probe; T-cell receptor (TCR); inhibition, % at 9.4 µM; hit rate 0.37% among 360,000; AID 651800, 2012; in the data active = inhibition above about 19%;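 also: recombinant mutant TCR 2C K166C tagged with TAMRA read by polarization; 0% = receptor in buffer alone and 100% = receptor with positive control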
# SIAE confirm: human SIAE inhibitors, retest, confirmation, biochemical, fluorescence polarization, FP-Rh probe, triplicate. inhibition, % at 9.66 µM. shares compounds with SIAE inh. hit rate 13% among 2,300. AID 1117263, 2014. SIAE FP-Rh activity-based probe;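 active = mean inhibition of the replicates above the hit cutoff set in the primary screen, cut at about 17% in these data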;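 also: 0% = SIAE with DMSO and probe and 100% = probe without SIAE; inhibitors lower polarization as more probe stays unbound to SIAE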
# Starred values were filed as active, the others as inactive; / = not tested or not shown.
SMILES,SIAE inh,PRMT1 inh,HTRA1 inh,ABHD4 inh,TCR CD3 inh,SIAE confirm
C[C@@H]1CCCN1c1cccc2c1S(=O)(=O)N1CC[C@H](C1)O2,3.2,-0.1,/,3.3,/,/
CN(Cc1ccccc1)S(=O)(=O)c1cccc(C(=O)OCc2ccc(Oc3ccccc3)cc2)c1,6.2,5.5,/,8.1,/,/
C[N+]1(CCCCCCC(=O)/C=N/O)CCCCCC1,19.1*,1.0,3.6,4.1,-1.9,3.0
CC(C)CC(=O)NC(=S)NNC(=O)c1ccc([N+](=O)[O-])cc1,30.8*,-3.6,10.9,3.8,7.1,-1.5
C[C@H]1CN([C@@H](C)CO)C(=O)c2cccc(NC(=O)Nc3ccc(C(F)(F)F)cc3)c2O[C@@H]1CN(C)C(=O)Nc1ccc(F)cc1,-56.0,2.3,-46.4,-31.4,4.5,/
COc1cc(Cl)cc(/C=N\NC(=O)c2ccc3c(c2)OCO3)c1O,-4.7,-1.7,10.0,21.3,-5.1,/
C=CCN1C(=O)[C@H](CC(=O)NCc2cccc3ccccc23)[C@@]2(C(=O)OCC)CCCC=C12,-2.2,6.2,/,-2.8,/,/
C=CCN1C(=O)c2n[nH]c(C(C)C)c2C1c1ccc(C)cc1 (stereo not given),2.0,2.3,/,1.8,-7.2,/
O=C1OC(c2ccccc2)=NC12CC2c1ccc(Cl)cc1 (stereo not given),23.2*,-1.5,7.5,-1.1,-1.7,70.1*
O=C(Nc1ccccc1)/C(=C/c1cccnc1)NC(=O)c1ccco1,20.1*,-2.9,2.4,5.9,2.7,3.1
COCCCNC(=O)c1cc(Sc2ccc(F)cc2)nc2ccccc12,17.5*,-1.5,4.7,-6.0,-3.0,0.9
CC(=O)c1ccc2c(c1)C1C=CCC1C(c1cc3c(cc1Br)OCO3)N2 (stereo not given),-2.6,-1.5,-27.8,-5.2,-2.5,/
CCOc1ccc(CN2C(=O)c3ccccc3C2=O)cc1C(=O)N1CCC(C(N)=O)CC1,21.6*,-3.6,-3.4,4.4,0.8,5.3
CCCCCCCCN1C(=O)[C@@H](CC(=O)N2CCCC2)C[C@@]2(C(=O)OC)C1=C[C@H](COCc1ccccc1)O[C@@H]2C,0.5,2.2,/,1.4,/,/
CCCN(CCC)Cc1c(C(=O)N/N=C/c2ccco2)nnn1-c1nonc1N,17.2*,-7.4,-19.0,2.4,-3.0,5.5
CC1CN(c2ccc(NC(=S)Nc3ccc(N4CC(C)OC(C)C4)cc3)cc2)CC(C)O1 (stereo not given),20.3*,-1.7,13.8,23.6,-2.4,-3.8
O=C(NC1CCCCN(Cc2cccc(C(F)(F)F)c2)C1=O)C1C2CC3CC(C2)CC1C3 (stereo not given),1.7,2.1,/,2.9,/,/
Cn1c(NCCc2ccccc2)cc(=O)n(C)c1=O,3.7,0.7,0.3,-0.5,-8.8,/
Cc1ccc(P(=O)(CO)c2ccc(C)cc2)cc1,0.9,1.1,7.4,3.1,-5.8,/
CN(c1cccnc1)c1ccc(NC(=O)CCc2c[nH]c3ccccc23)cc1Br,31.8*,10.8,/,22.5,-6.5,45.1*
CC1CCCN(CCOc2cccc(Oc3ccccc3)c2)C1 (stereo not given),-3.1,-5.3,3.8,8.6,-0.6,/
CS(=O)(=O)N(CC(=O)N1CCN(Cc2ccccc2)CC1)c1ccccc1Br,19.1*,0.7,5.1,4.4,-2.9,5.5
COc1ccc(-n2c(COc3cccc(C)c3)n[nH]c2=S)cc1,19.1*,3.1,-2.0,-3.0,-2.1,-1.3
CCCCc1c(-c2ccccc2OC)ncn1Cc1cccc(OC)c1,19.9*,4.7,/,2.0,2.6,-3.9
CCOC(=O)c1sc2ccc(S(=O)(=O)N3CCCCC3)cc2c1N,21.0*,1.0,-18.0,-10.4,3.5,-1.8
SMILES,SIAE inh,PRMT1 inh,HTRA1 inh,ABHD4 inh,TCR CD3 inh,SIAE confirm
CN(C)CCOC(=O)/C(=C/c1cn(C)c2ccccc12)NC(=O)c1ccccc1,17.5*,-3.6,6.7,-0.6,2.0,3.0
Cc1cccc(NC(=S)N/N=C2\CC(C)(C)Oc3ccc(O)cc32)c1,40.9*,1.4,7.5,28.2,-2.2,16.7
O=C(CSc1n[nH]c(-c2cccnc2)n1)OC1CCCCC1,17.8*,2.0,-3.4,-4.0,-4.3,-3.2
COC(=O)[C@@]1(C)[C@H]2C(=O)N(Cc3ccccc3)C(=O)[C@H]2[C@H]2CN=C(SC)N21,7.3,4.1,9.5,4.1,-4.8,/
Cc1ccn2c(=O)nc(SCC(=O)N3CCN(c4ccccc4)CC3)nc2c1,18.5*,1.1,2.3,2.0,7.2,5.7
Cc1ccc(S(=O)(=O)N/N=C\c2cn(CC(N)=O)c3ccccc23)cc1C,23.1*,-2.3,4.3,9.1,7.0,6.7
Fc1cccc(NC(=S)N2CCn3cccc3C2c2cccnc2)c1 (stereo not given),25.0*,-4.8,-8.4,-5.8,3.2,-2.7
O=C(CC[C@H]1O[C@@H](n2cnc3c(NC(=O)c4ccccc4)ncnc32)[C@H](O)[C@@H]1O)NCCCN1CCOCC1,18.7*,-2.0,/,1.4,0.1,13.0
O=C(COC(=O)Cc1ccc(F)cc1)Nc1ccc2[nH]c(=O)[nH]c2c1,18.1*,-2.0,1.2,1.0,8.0,2.1
COc1ccc(CCNC(=O)C/C(C)=N/NC(=O)c2ccc([N+](=O)[O-])cc2Cl)cc1OC,17.2*,-1.1,-0.9,-4.4,-7.5,6.3
COc1ccccc1N1C(=O)c2cccc3c(C(=O)O)ccc(c23)C1=O,1.0,-0.8,4.6,0.5,3.7,/
N/C(=N\OC(=O)Cc1ccc(Cl)cc1)c1ccncc1,-2.9,-5.5,-0.5,-4.4,7.0,/
C=CCN(CC#Cc1ccccc1)CC1CC1,4.5,-0.9,/,-3.7,/,/
O=C(Nc1cccc(C(=O)O)c1)/C(=C/c1ccc([N+](=O)[O-])cc1)NC(=O)c1ccccc1,-2.4,-3.2,-3.4,-5.1,3.4,/
COc1cc(CNCCN2CCOCC2)ccc1OCc1cccc(Cl)c1,17.2*,-1.4,8.8,2.2,-15.3,-5.8
O=C(CCc1c[nH]c2ccccc12)Nc1ccc(Nc2ccccc2)cc1,17.1*,3.7,/,8.8,-7.6,12.8
C=CCn1c(SCc2cccc(C(F)(F)F)c2)nnc1-c1ccc(OC)cc1,5.5,-3.8,/,0.8,/,/
COCCCNC(=O)C1CCN(S(=O)(=O)c2ccc3[nH]c(=O)oc3c2)CC1,3.2,4.0,/,-1.9,/,/
O=c1ccc2ccccc2c2ccccc12,-7.8,5.0,/,3.3,3.7,/
CC1CCC(NC(=O)COC(=O)CSc2ccc(C(N)=O)cc2[N+](=O)[O-])CC1 (stereo not given),3.2,13.7,-1.9,4.2,2.6,/
